Compound activity (PubChem BioAssay)
DENV2 CPE: inhibitors of DENV2 cytopathic effect, primary screen, cell-based, plate reader, single concentration; DENV2-infected cells, cytopathic effect rescue; CPE inhibition, % at 9.99 µM; 350,000 tested, 1.7% active; in the data active = CPE inhibition above about 20%, passing the limit was not always enough; tested in BHK-21 cells;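 also: 0% = median of neutral control wells and 100% = median of positive control wells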
HIV Env fusion: inhibitors of HIV-1 Env-driven cell-cell fusion, primary screen, HeLa-JRFL effector, CEM21 target cells, luciferase | inhibition, % at 12.3 µM | 360,000 tested, 1.1% active;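 active = mean replicate inhibition score of at least 50 and every replicate individually at or above 50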;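 also: 0% = plate neutral controls and 100% = maraviroc near 300 nM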
PGC1a acetyl inh: inhibitors of PGC1a acetylation signal, primary screen, cell-based, U2OS, AlphaScreen, inhibitor mode. AlphaScreen anti-acetyl-lysine; with virally co-expressed GCN5 acetyltransferase. inhibition, % at 15.6 µM. 350,000 tested, 0.17% active. AID 651687, 2012;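 active = every replicate shows inhibition of at least 40%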;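 also: 0% = neutral control wells and 100% = positive control wells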
FN deposit inh: inhibitors of fibronectin matrix deposition, primary screen, AH1F cells, Alexa488-fibronectin fluorescence, plate reader. AH1F fibroblasts, overnight. 350,000 tested, 0.086% active. inhibition, % at 12.6 µM;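 active = mean inhibition across replicates of 30% or more, regardless of how many single replicates reach that level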;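 also: positive control wells lacked labelled fibronectin entirely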
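Test system: AH1F fibroblast monolayer depositing Alexa488-labelled fibronectin into matrix. Input: 10000 cells per well. Technique: fluorescence, ex 485 nm, em 525 nm. Buffer or medium: DMEM plus 2% serum, read in PBS. Timing: 1 h cell adhesion before compound, then overnight fibronectin incubation. Compound: single dose, pinned. Read-out basis: inhibition from reduced deposited-fibronectin fluorescence.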
PglD DTNB: C. jejuni PglD acetyltransferase inhibitors, primary screen, biochemical, DTNB colorimetric, single point; UDP-N-acetylbacillosamine N-acetyltransferase PglD (Campylobacter jejuni); purified PglD enzyme, DTNB colorimetric CoA detection; AID 602405, 2012; inhibition, % at 12.5 µM; 360,000 tested, 0.098% active; in the data active = inhibition above about 16%, passing the limit was not always enough
rRNA inh HTS: reduced GFP signal of wild-type E. coli, primary screen, bacterial rRNA inhibitor project, GFP/RFP fluorescence, OD600, single point. E. coli WT GFP vs humanized-ribosome RFP mutants, 24 h; active compounds read low; DMSO median 0, no signal -100. GFP signal change (wild-type ribosome), % (concentration not given with the values). 350,000 tested, 1.6% active. AID 720706, 2013;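 active = significant combined selectivity score with lowered wild-type GFP, culture density cut under 30%, mutant RFP and density less affected; inactive = any of these conditions unmet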
The depositor's hits bear a star; [ ] = another dose, or the depositor's remark. An excerpt weighted towards active compounds, which were near 3.5% of everything screened.

For Nc1nc2ccccc2n1Cc1ccc(Cl)c(Cl)c1 the results were DENV2 CPE 33.4*, HIV Env fusion inconclusive, FN deposit inh 5.6, PglD DTNB 6.1 and rRNA inh HTS -52.9.
Screening CC(C)C(=O)N1CCN(c2ccccc2NC(=O)COc2ccccc2)CC1 returned DENV2 CPE -5.5, HIV Env fusion 15.5, PGC1a acetyl inh 1.1, FN deposit inh 3.1, PglD DTNB -4.1 and rRNA inh HTS -27.4*.
Screening C[C@@H]1CCCCO[C@@H](CN(C)Cc2ccc(C(F)(F)F)cc2)[C@H](C)CN([C@H](C)CO)C(=O)c2cc(NS(=O)(=O)c3cn(C)cn3)ccc2O1 returned DENV2 CPE -4.7, HIV Env fusion -20.5[16.7 µM], PGC1a acetyl inh 0.0, PglD DTNB -0.9 and rRNA inh HTS 1.1.
CCC(=O)N1[C@H](CN(C)C(C)=O)[C@@H](c2ccc(-c3cccnc3)cc2)[C@@H]1CO was read as DENV2 CPE -4.6, PGC1a acetyl inh 2.4, FN deposit inh 16.6, PglD DTNB 1.9 and rRNA inh HTS 0.9.
Screening CC(C)c1ccc(/C=N/NC(=O)c2cc(-c3cccc([N+](=O)[O-])c3)n[nH]2)cc1 returned DENV2 CPE 33.8*, HIV Env fusion 11.6, PGC1a acetyl inh -14.3, FN deposit inh 10.0, PglD DTNB 0.1 and rRNA inh HTS -10.4.
Cc1sc(NC(=O)Cc2ccc3c(c2)OCO3)nc1-c1ccc2c(c1)CCN2C(=O)c1ccccc1F was read as HIV Env fusion 73.7*, FN deposit inh -16.6 and PglD DTNB 1.4.
`COc1ccc(NC(=O)c2cc(C3CCCCN3C(=O)c3cc(C(C)(C)C)nn3C)on2)c(C)c1` (stereo not drawn) gave DENV2 CPE 48.0*, HIV Env fusion 3.1, PGC1a acetyl inh -3.5, FN deposit inh 1.7, PglD DTNB 1.2 and rRNA inh HTS -3.7.
`CC(C)NC(=O)N(C)C[C@H]1Oc2c(NC(=O)NC3CCCCC3)cccc2C(=O)N([C@@H](C)CO)C[C@@H]1C` gave DENV2 CPE -2.4, HIV Env fusion 2.4[16.7 µM], PGC1a acetyl inh 7.8, PglD DTNB -3.5 and rRNA inh HTS 3.4.
For O/N=C(/CCc1ccccc1)c1ccc2c(c1)OCCO2 the results were DENV2 CPE 8.2, HIV Env fusion -4.0, PGC1a acetyl inh -5.6, FN deposit inh 1.4, PglD DTNB 4.5 and rRNA inh HTS -25.0*.
`CC(C)NC(=O)Nc1ccc2c(c1)C(=O)N([C@@H](C)CO)C[C@@H](C)[C@H](CN(C)C(=O)Nc1ccc(C(F)(F)F)cc1)OCCCC[C@H](C)O2` gave DENV2 CPE 3.7, HIV Env fusion 19.4[16.7 µM], PGC1a acetyl inh 7.8, PglD DTNB 0.4 and rRNA inh HTS 2.6.
`CC(=O)N(C)C[C@H]1[C@@H](c2ccc(-c3cccc(F)c3)cc2)[C@@H](CO)N1C(C)=O` gave DENV2 CPE 2.1 and rRNA inh HTS -1.1.
`CCOc1cc(CNc2ccc(OC)cc2)cc(Br)c1OCC(=O)NC(C)(C)C` gave PGC1a acetyl inh -19.1, PglD DTNB -0.2 and rRNA inh HTS -25.4*.
For Cc1ccc(S(=O)(=O)N2CCCCC2)cc1C(=O)OCC(=O)N1c2ccccc2NC(=O)C1(C)C the results were DENV2 CPE -2.6, HIV Env fusion inconclusive, PGC1a acetyl inh 0.0, FN deposit inh -1.1, PglD DTNB -1.4 and rRNA inh HTS -3.5.
`Fc1ccccc1N=C1NN=C(c2ccccc2)CS1` gave DENV2 CPE 1.8, HIV Env fusion 40.5, PGC1a acetyl inh 1.6, FN deposit inh -12.7, PglD DTNB -167.9 and rRNA inh HTS 24.5.
Screening CCN(CC)c1c(-c2ccccc2)c2cc(C)ccc2[nH]c1=O returned DENV2 CPE inconclusive, HIV Env fusion 68.1*, PGC1a acetyl inh -5.8, FN deposit inh -0.1 and rRNA inh HTS -1.7.
For COc1cccc(/C=C2\Oc3cc(OCC(=O)N4CCCC4)ccc3C2=O)c1OC the results were DENV2 CPE 5.9, HIV Env fusion -9.2, FN deposit inh 7.9, PglD DTNB -0.6 and rRNA inh HTS -23.9*.
O=C(COC(=O)c1ccc[nH]c1=O)Nc1ccc(N2CCCCC2)cc1 was read as DENV2 CPE 0.8, HIV Env fusion 62.3*, PGC1a acetyl inh 4.7, FN deposit inh -3.0, PglD DTNB 5.8 and rRNA inh HTS 22.3.
For C[C@@H]1CN([C@@H](C)CO)S(=O)(=O)c2ccc(-c3cccc(C#N)c3)cc2O[C@H]1CN(C)C(=O)c1cccnc1 the results were DENV2 CPE -6.1, HIV Env fusion 23.7[16.7 µM], PGC1a acetyl inh 10.0, FN deposit inh 7.0, PglD DTNB 1.8 and rRNA inh HTS -2.7.
`COC(=O)c1cc(NC(=O)c2cccc([N+](=O)[O-])c2C)ccc1Cl` gave DENV2 CPE -0.1, HIV Env fusion 6.0, PGC1a acetyl inh 3.4, FN deposit inh 6.5, PglD DTNB -4.4 and rRNA inh HTS -25.2*.
COc1ccc(-c2csc(-c3ccc(O)cc3)n2)cc1 was read as DENV2 CPE 1.5, HIV Env fusion -125.0, FN deposit inh 26.5 and rRNA inh HTS -27.8*.
CO[C@H]1CN(C)C(=O)c2cc(NC(=O)C3CCC3)ccc2OC[C@H](C)N(C)C[C@@H]1C was read as DENV2 CPE 72.8*, HIV Env fusion 11.6[16.7 µM], PGC1a acetyl inh -6.5, FN deposit inh -0.9, PglD DTNB -1.4 and rRNA inh HTS 2.8.
O=C(CN1c2ccccc2Sc2ccccc21)NNC(=S)Nc1ccc(Cl)cc1 was read as DENV2 CPE -1.9, HIV Env fusion 6.8, PGC1a acetyl inh -5.1, FN deposit inh -2.1, PglD DTNB 6.0 and rRNA inh HTS -47.7*.
`COc1ccc(C2=CC(=O)C[C@H](c3ccc(OC)cc3)C2)cc1` gave DENV2 CPE 7.3, HIV Env fusion -48.4, PGC1a acetyl inh -6.9, FN deposit inh -38.6, PglD DTNB 3.3 and rRNA inh HTS -22.6.
`CCOC(=O)c1ccc(NC(=O)COc2ccccc2CNCCc2ccccc2)cc1` gave DENV2 CPE 11.9, HIV Env fusion -37.0, PGC1a acetyl inh 6.4, FN deposit inh 10.7 and rRNA inh HTS -51.1.
O=C(Nc1cc(F)ccc1F)N1CCCCN2[C@H](CO)[C@@H](c3ccc(-c4ccncc4)cc3)[C@H]2C1 was read as DENV2 CPE -8.0, PGC1a acetyl inh 8.6, PglD DTNB -52.2 and rRNA inh HTS -0.6.
